{"source": "ChEMBL document CHEMBL5705899", "about": "(Biochem J, 2014)", "key": {"[1]": {"biological_target": "Calcium/calmodulin-dependent protein kinase type II subunit delta (Homo sapiens) (UniProt Q13557)", "sequence (Q13557 whole entry)": "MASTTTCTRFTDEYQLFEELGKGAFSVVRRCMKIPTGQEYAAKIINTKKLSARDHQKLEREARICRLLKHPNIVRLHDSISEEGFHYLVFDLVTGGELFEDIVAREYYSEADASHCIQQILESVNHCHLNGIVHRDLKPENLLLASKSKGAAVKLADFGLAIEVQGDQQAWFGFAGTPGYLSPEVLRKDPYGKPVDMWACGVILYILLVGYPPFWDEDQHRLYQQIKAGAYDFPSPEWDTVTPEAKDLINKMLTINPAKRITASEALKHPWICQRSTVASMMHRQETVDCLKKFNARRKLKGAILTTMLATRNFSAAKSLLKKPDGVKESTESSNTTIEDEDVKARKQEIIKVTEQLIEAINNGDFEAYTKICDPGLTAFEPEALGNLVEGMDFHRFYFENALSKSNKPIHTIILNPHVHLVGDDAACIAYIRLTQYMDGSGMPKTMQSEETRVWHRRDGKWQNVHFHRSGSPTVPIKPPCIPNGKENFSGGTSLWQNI", "assay": "Inhibition of human CAMK2D at 1 uM using RBER-CHKtide as substrate in presence of 33P-ATP by ProQinase assay"}, "[2]": {"biological_target": "Bone morphogenetic protein receptor type-1A (Homo sapiens) (UniProt P36894)", "assay": "Inhibition of human BMPR1A at 1 uM using casein as substrate in presence of 33P-ATP by ProQinase assay"}, "[3]": {"biological_target": "Serine/threonine-protein kinase tousled-like 1 (Homo sapiens) (UniProt Q9UKI8)", "assay": "Inhibition of human TLK1 at 1 uM using RB-CTF as substrate in presence of 33P-ATP by ProQinase assay"}, "[4]": {"biological_target": "Casein kinase 2 (Homo sapiens) (UniProt P67870+P68400+P19784+Q8NEV1)", "assay": "Inhibition of CK2 (unknown origin) assessed as remaining activity at 1 uM relative to control", "format": "protein assay", "how_it_was_run": "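Dundee panel of 140 protein kinases, tested at a single 1 μM concentration. Each assay was run in triplicate. Remaining activity is expressed relative to a control reaction without inhibitor, as mean ± S.D. Conditions for each kinase were those of the screening centre.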"}, "[5]": {"biological_target": "Ephrin type-A receptor 2 (Homo sapiens) (UniProt P29317)", "sequence (P29317 whole entry, the tested form may be a part)": "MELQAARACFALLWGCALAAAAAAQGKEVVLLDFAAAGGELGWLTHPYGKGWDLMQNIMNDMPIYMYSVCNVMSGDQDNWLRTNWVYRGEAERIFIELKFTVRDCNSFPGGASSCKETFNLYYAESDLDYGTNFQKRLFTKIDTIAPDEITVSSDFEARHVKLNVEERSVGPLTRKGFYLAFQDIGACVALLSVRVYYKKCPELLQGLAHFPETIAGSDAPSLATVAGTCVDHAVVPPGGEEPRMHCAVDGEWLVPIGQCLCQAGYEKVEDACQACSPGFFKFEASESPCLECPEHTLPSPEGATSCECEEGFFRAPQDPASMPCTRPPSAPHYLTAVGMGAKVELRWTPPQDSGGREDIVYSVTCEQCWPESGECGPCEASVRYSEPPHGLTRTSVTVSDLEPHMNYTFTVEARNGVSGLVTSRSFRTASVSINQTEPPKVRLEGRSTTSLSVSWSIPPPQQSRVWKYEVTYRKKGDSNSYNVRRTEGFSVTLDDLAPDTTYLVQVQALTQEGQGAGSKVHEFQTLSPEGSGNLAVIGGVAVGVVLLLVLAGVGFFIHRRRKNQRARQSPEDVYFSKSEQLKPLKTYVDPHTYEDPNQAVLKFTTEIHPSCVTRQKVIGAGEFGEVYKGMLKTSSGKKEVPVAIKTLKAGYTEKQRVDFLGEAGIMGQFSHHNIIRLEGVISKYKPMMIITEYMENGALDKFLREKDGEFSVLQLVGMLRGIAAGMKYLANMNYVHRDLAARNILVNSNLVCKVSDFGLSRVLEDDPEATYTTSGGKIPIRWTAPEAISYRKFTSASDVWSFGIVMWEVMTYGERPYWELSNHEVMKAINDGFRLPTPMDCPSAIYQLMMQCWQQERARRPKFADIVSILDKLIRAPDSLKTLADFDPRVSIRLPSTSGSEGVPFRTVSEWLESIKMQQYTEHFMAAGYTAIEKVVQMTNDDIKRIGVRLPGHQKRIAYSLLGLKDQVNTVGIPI", "assay": "Inhibition of recombinant human N-terminal GST-tagged EPHA2 (591 to 976 residues) expressed in Escherichia coli assessed as remaining activity at 1 uM using Poly (Glu,Tyr) as substrate incubated for 30 mins in presence of [gamma-33P]ATP by filter binding method relative to control"}, "[6]": {"biological_target": "Interleukin-1 receptor-associated kinase 1 (Homo sapiens) (UniProt P51617)", "assay": "Inhibition of recombinant human N-terminal GST-tagged IRAK1 (1 to 712 residues) expressed in baculovirus infected Sf21 cells assessed as remaining activity at 1 uM using MBP as substrate incubated for 30 mins in presence of [gamma-33P]ATP by filter binding method relative to control"}, "[7]": {"biological_target": "Tyrosine-protein kinase JAK1 (Homo sapiens) (UniProt P23458)", "assay": "Inhibition of human JAK1 at 1 uM using RBER-IRStide as substrate in presence of 33P-ATP by ProQinase assay"}, "[8]": {"biological_target": "Serine/threonine-protein kinase MARK1 (Homo sapiens) (UniProt Q9P0L2)", "sequence (Q9P0L2 whole entry, looked up)": "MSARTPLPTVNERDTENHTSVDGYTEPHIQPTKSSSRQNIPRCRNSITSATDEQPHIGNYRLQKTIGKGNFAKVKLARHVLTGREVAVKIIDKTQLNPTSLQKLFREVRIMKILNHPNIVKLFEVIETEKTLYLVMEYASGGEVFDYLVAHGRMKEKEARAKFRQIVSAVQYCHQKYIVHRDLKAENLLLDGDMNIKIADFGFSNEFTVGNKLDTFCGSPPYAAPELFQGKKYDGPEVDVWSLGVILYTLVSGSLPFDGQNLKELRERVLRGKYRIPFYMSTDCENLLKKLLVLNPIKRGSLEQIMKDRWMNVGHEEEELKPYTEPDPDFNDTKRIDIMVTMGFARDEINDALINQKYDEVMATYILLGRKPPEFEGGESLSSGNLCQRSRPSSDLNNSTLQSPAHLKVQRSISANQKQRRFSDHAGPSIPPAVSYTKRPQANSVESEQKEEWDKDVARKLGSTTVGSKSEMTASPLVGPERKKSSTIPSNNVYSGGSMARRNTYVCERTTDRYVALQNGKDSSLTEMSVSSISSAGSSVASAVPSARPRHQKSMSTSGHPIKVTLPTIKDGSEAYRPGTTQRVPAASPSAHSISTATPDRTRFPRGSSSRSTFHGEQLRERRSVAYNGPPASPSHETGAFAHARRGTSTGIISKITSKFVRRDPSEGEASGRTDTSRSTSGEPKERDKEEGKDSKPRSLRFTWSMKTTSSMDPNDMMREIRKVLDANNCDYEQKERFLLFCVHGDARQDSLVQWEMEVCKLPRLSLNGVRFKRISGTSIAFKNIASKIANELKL", "assay": "Inhibition of human MARK1 at 1 uM using RBER-CHKtide as substrate in presence of 33P-ATP by ProQinase assay"}, "[9]": {"biological_target": "Serine/threonine-protein kinase PLK1 (Homo sapiens) (UniProt P53350)", "sequence (P53350 whole entry)": "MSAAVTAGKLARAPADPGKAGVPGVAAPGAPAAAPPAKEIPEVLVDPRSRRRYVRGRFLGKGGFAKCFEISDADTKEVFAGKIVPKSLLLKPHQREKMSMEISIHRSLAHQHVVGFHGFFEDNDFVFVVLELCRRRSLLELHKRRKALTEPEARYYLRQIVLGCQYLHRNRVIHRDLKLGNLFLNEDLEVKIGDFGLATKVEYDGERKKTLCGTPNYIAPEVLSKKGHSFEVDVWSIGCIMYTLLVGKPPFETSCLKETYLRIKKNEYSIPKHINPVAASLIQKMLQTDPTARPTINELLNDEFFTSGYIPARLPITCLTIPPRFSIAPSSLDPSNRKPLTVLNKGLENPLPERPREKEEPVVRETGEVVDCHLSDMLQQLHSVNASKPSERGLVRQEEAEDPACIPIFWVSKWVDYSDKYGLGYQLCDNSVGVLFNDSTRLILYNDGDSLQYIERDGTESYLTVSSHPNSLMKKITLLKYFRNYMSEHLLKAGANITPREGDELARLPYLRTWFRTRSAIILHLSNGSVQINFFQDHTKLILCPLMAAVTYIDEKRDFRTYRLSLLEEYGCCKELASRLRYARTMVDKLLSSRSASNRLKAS", "assay": "Inhibition of human PLK1 at 1 uM using RBER-CHKtide as substrate in presence of 33P-ATP by ProQinase assay"}, "[10]": {"biological_target": "Tyrosine-protein kinase Lck (Homo sapiens) (UniProt P06239)", "assay": "(§1) Inhibition of recombinant human N-terminal His6-tagged LCK (2 to 509 residues) expressed in baculovirus infected Sf21 cells assessed as remaining activity at 1 uM using KVEKIGEGTYGVVYK as substrate incubated for 30 mins in presence of [gamma-33P]ATP by filter binding method relative to control"}, "[11]": {"biological_target": "Mitogen-activated protein kinase kinase kinase 1 (Homo sapiens) (UniProt Q13233)", "assay": "Inhibition of recombinant human N-terminal GST/C-terminal His6-tagged MEKK1 ((877 to 1563 residues) expressed in Escherichia coli assessed as remaining activity at 1 uM using MBP as substrate incubated for 30 mins in presence of [gamma-33P]ATP by filter binding method relative to control"}, "[12]": {"biological_target": "DNA-dependent protein kinase catalytic subunit (Homo sapiens) (UniProt P78527)", "assay": "Inhibition of human DNPK1 at 1 uM using RBER-GSK3 as substrate in presence of 33P-ATP by ProQinase assay"}, "[13]": {"tested_on": "U2OS", "assay": "Inhibition of PI3K in human U2OS cells expressing FLAG-tagged SGK3 assessed as reduction in PRAS40 phosphorylation at T246 residues at 0.01 to 1 uM 1 hr by immunoblot analysis", "format": "cell-based", "conditions": "dose 0.01-1 µM", "how_it_was_run": "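Flp-In T-REx U2OS cells were grown in McCoy medium with 10% FBS. Expression of C-terminally FLAG-tagged full-length SGK3 was induced with 0.01 mg/ml doxycycline for 24 h. Cells were treated with inhibitor for 1 h and lysed in phosphatase-inhibitor buffer. Lysates were cleared at 16000 g for 10 min at 4°C, protein was measured by Bradford, and phosphorylation was read by immunoblot with ECL detection.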"}, "[14]": {"biological_target": "Casein kinase I isoform gamma-1 (Homo sapiens) (UniProt Q9HCP0)", "assay": "Inhibition of human CK1gamma1 at 1 uM using casein as substrate in presence of 33P-ATP by ProQinase assay"}, "[15]": {"biological_target": "Mitogen-activated protein kinase 10 (Homo sapiens) (UniProt P53779)", "sequence (P53779 whole entry)": "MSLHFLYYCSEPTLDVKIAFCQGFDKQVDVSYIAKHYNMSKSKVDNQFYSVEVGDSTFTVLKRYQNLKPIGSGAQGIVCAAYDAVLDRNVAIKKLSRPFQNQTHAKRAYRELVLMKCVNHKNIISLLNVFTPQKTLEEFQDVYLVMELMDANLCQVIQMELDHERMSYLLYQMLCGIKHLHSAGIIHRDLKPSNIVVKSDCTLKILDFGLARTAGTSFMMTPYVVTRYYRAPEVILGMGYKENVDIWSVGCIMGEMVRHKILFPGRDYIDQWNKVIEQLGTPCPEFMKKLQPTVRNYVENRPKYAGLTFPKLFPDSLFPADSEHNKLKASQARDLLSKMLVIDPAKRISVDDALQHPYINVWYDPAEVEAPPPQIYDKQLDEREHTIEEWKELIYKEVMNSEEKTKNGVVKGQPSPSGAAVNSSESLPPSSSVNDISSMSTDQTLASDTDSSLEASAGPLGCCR", "assay": "Inhibition of human JNK3 at 1 uM using ATF2 as substrate in presence of 33P-ATP by ProQinase assay"}, "[16]": {"biological_target": "Cytoplasmic tyrosine-protein kinase BMX (Homo sapiens) (UniProt P51813)", "sequence (P51813 whole entry)": "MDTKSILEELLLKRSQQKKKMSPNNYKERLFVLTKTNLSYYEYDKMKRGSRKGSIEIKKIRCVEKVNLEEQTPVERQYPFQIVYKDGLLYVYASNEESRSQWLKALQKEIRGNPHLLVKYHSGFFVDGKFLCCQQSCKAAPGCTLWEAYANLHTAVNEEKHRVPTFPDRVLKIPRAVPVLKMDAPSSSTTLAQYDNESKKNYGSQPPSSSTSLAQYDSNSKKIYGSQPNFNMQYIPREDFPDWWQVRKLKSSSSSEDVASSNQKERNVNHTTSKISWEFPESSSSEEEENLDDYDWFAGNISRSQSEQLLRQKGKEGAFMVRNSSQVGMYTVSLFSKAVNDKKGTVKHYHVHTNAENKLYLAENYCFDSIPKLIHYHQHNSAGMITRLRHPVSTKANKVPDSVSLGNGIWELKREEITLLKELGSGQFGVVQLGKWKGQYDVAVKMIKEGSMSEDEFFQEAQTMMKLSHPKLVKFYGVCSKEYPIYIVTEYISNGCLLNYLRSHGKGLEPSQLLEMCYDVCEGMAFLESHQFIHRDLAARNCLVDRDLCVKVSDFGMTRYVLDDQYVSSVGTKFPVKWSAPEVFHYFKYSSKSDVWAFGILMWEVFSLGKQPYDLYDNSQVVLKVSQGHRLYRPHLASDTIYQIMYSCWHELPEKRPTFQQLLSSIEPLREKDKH", "assay": "Inhibition of human BMX at 1 uM using polyEy as substrate in presence of 33P-ATP by ProQinase assay"}, "[17]": {"biological_target": "MAP/microtubule affinity-regulating kinase 4 (Homo sapiens) (UniProt Q96L34)", "sequence (Q96L34 whole entry)": "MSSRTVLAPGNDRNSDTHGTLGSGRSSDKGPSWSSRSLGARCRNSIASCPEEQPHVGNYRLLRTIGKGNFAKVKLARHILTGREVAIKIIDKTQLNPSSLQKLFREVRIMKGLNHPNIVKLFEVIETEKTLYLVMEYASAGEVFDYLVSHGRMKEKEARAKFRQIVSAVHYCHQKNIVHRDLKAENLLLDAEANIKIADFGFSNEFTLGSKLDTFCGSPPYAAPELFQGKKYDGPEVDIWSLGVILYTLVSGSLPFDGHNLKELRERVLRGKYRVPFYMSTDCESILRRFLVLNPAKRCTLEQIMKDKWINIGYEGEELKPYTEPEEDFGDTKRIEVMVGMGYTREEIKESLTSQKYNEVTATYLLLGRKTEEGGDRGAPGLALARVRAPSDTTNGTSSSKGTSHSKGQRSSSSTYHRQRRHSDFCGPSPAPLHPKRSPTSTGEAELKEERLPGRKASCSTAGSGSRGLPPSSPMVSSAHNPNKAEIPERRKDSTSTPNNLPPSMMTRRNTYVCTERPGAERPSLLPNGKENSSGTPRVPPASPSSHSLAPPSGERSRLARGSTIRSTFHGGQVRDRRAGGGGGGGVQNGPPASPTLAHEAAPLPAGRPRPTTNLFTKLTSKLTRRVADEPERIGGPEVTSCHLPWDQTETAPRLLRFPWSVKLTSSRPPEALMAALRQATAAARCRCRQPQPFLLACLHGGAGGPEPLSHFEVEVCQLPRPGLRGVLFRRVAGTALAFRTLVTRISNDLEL", "assay": "Inhibition of human MARK4 at 1 uM using RBER-CHKtide as substrate in presence of 33P-ATP by ProQinase assay"}, "[18]": {"biological_target": "Serine/threonine-protein kinase MARK1 (Homo sapiens) (UniProt Q9P0L2)", "assay": "as §1, with “MARK1” for “LCK”, “795” for “509”, “KKKVSRSGLYRSPSMPENLNRPR” for “KVEKIGEGTYGVVYK”"}, "[19]": {"biological_target": "Cyclin-dependent kinase 1/cyclin B1 (Homo sapiens) (UniProt P06493+P14635)", "assay": "Inhibition of human CDK1/CycB1 at 1 uM using RBER-CHKtide as substrate in presence of 33P-ATP by ProQinase assay", "format": "protein-complex assay"}, "[20]": {"biological_target": "Dual specificity protein kinase CLK1 (Homo sapiens) (UniProt P49759)", "assay": "Inhibition of human CLK1 at 1 uM using autophos as substrate in presence of 33P-ATP by ProQinase assay"}, "[21]": {"biological_target": "Serine/threonine-protein kinase pim-3 (Homo sapiens) (UniProt Q86V86)", "assay": "Inhibition of human PIM3 at 1 uM using RBER-GSK3 as substrate in presence of 33P-ATP by ProQinase assay"}, "[22]": {"biological_target": "Serine/threonine-protein kinase Nek3 (Homo sapiens) (UniProt P51956)", "assay": "Inhibition of human NEK3 at 1 uM using RBER-CHKtide as substrate in presence of 33P-ATP by ProQinase assay"}, "[23]": {"biological_target": "Leucine-rich repeat serine/threonine-protein kinase 2 (Homo sapiens) (UniProt Q5S007)", "assay": "Inhibition of human LRRK2 at 1 uM using RBER-GSK3 as substrate in presence of 33P-ATP by ProQinase assay"}, "[24]": {"biological_target": "Serine/threonine-protein kinase Sgk2 (Homo sapiens) (UniProt Q9HBY8)", "assay": "Inhibition of human SGK2 at 1 uM using RBER-GSK3 as substrate in presence of 33P-ATP by ProQinase assay"}}, "note": "The source made the active and inactive calls. No cut-off for these calls is given here.", "data": [{"smiles": "CC(C)(O)CNc1ncc(-c2ccnc(Nc3ccnc(Cl)c3)n2)c(CC2CC2)n1", "values": [{"measurement": "inhibition", "setting": "[1]", "result": "inactive"}, {"measurement": "inhibition", "setting": "[2]", "result": "inactive"}, {"measurement": "inhibition", "setting": "[3]", "result": "inactive"}, {"measurement": "Activity", "setting": "[4]", "result": 111, "unit": "%"}, {"measurement": "Activity", "setting": "[5]", "result": 101, "unit": "%"}, {"measurement": "Activity", "setting": "[6]", "result": 112, "unit": "%"}, {"measurement": "inhibition", "setting": "[7]", "result": "inactive"}, {"measurement": "inhibition", "setting": "[8]", "result": "inactive"}, {"measurement": "inhibition", "setting": "[9]", "result": "inactive"}, {"measurement": "Activity", "setting": "[10]", "result": 92, "unit": "%"}, {"measurement": "Activity", "setting": "[11]", "result": 109, "unit": "%"}, {"measurement": "inhibition", "setting": "[12]", "result": "inactive"}, {"measurement": "inhibition", "setting": "[13]", "result": "inactive"}, {"measurement": "inhibition", "setting": "[14]", "result": "inactive"}, {"measurement": "inhibition", "setting": "[15]", "result": "inactive"}, {"measurement": "inhibition", "setting": "[16]", "result": "inactive"}, {"measurement": "inhibition", "setting": "[17]", "result": "inactive"}, {"measurement": "Activity", "setting": "[18]", "result": 114, "unit": "%"}, {"measurement": "inhibition", "setting": "[19]", "result": "inactive"}, {"measurement": "inhibition", "setting": "[20]", "result": "inactive"}, {"measurement": "inhibition", "setting": "[21]", "result": "inactive"}, {"measurement": "inhibition", "setting": "[22]", "result": "inactive"}, {"measurement": "inhibition", "setting": "[23]", "result": "inactive"}, {"measurement": "inhibition", "setting": "[24]", "result": "inactive"}]}]}
